Screening results as filed in PubChem.
Rows were chosen to be rich in hits. Some 1.9% of all compounds tested hit in one or more screens of this group.
UHRF1 MBD2 ctr = UHRF1 methylated DNA binding inhibitors, primary screen, counter-screen for MBD2 inhibitor project, biochemical, TR-FRET, human UHRF1, single concentration; E3 ubiquitin-protein ligase UHRF1 (Homo sapiens), Q96T88; UHRF1 binding to methylated oligo; inhibition, % at 4.4 µM; 370,000 tested, 0.75% active; AID 687016, 2013; in the data active means inhibition above about 21%;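 further: UHRF1 SRA domain binding a hemimethylated CpG hairpin DNA probe; 0% = median of test compound wells and 100% = reference inhibitor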
Target sequence (Q96T88 whole entry, looked up, the tested form may be a part): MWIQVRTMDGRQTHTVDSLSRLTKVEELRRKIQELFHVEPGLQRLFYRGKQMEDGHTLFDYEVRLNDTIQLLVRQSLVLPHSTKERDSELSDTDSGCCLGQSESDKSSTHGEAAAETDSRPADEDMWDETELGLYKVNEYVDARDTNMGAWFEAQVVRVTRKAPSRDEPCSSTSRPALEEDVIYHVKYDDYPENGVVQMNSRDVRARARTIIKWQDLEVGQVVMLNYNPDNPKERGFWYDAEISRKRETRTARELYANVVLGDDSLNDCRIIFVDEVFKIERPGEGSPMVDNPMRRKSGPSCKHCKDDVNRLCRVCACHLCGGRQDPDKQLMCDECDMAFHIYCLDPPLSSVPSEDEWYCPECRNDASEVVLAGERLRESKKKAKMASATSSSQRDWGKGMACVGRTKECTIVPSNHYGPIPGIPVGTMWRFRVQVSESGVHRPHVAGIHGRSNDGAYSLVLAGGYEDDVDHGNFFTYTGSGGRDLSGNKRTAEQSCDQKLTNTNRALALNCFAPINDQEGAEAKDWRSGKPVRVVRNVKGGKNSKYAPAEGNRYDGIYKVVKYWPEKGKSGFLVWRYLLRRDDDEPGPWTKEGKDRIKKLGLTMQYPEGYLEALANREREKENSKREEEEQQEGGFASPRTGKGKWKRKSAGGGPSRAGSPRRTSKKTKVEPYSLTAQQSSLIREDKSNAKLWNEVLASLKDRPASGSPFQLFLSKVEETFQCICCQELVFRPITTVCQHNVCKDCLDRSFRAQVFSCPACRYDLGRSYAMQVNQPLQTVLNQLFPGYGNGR
TDP2 inh = human TDP2 enzyme inhibitors, primary screen, biochemical, epi absorbance, recombinant enzyme; T5PNP hydrolysis, p-nitrophenol absorbance 415 nm; inhibition, % at 12.8 µM; 370,000 tested, 0.34% active; AID 720702, 2013;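 active means inhibition above the mean of all tested compounds plus 3 SD, set per campaign, cut at about 25% in these data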;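 further: 0% = DMSO with enzyme and 100% = buffer with substrate but no TDP2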
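Assay system: recombinant human TDP2 / Reagent: T5PNP substrate at 5 mM, a TopII-DNA adduct mimic / Measured by: epi absorbance from released p-nitrophenol / Evaluation: % inhibition relative to enzyme-containing and enzyme-free wells / Control set: enzyme-free and DMSO wells / Replicates: each compound tested once, singlicate / Schedule: enzyme reaction with compound for 2 h at 37 °C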
Rin1-Abl PPI inh = inhibitors of Rin1-Abl protein binding, primary screen, biochemical, TR-FRET | Tyrosine-protein kinase ABL1 (Homo sapiens) + Ras and Rab interactor 1 (Homo sapiens), … | inhibition, % at 7.35 µM | 360,000 tested, 0.4% active | AID 588664, 2011; in the data active means inhibition above about 5%, passing the limit was not always enough
LEDGF integ inh = blockers of LEDGF/p75-dependent integrase strand transfer – biochemical, TR-FRET, high throughput, primary screen | TR-FRET IN-LEDGF/p75 DNA integration, Eu/Cy5 | inhibition, % at 3.7 µM | 370,000 tested, 0.64% active;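 active means inhibition above the screen-wide mean plus 3 SD, cut at about 13% in these data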;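 further: signal is the Cy5 over europium emission ratio at 671 and 618 nm; 0% = plate median of compound wells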
MBD2 DNA inh = inhibitors of MBD2 binding to methylated DNA, primary screen, biochemical, TR-FRET, DNA-binding domain, human | Methyl-CpG-binding domain protein 2 (Homo sapiens), Q9UBB5 | MBD2 binding to methylated oligonucleotide | inhibition, % at 4.4 µM | 370,000 tested, 0.31% active | AID 686964, 2013; in the data active means inhibition above about 13%
An asterisk follows results filed as active; . = no result shown.

SMILES	UHRF1 MBD2 ctr	TDP2 inh	Rin1-Abl PPI inh	LEDGF integ inh	MBD2 DNA inh
C[C@H](CO)N1C[C@H](C)[C@@H](CN(C)Cc2ccc3c(c2)OCO3)Oc2c(NS(=O)(=O)c3cn(C)cn3)cccc2C1=O	-2	19	1	1	0
O=C(Cc1c[nH]c2ccccc12)OCC(=O)c1ccccc1	29*	-10	-1	3	11
CCOC(=O)[C@]12CCCC3=C1N(CCC3)C(=O)[C@@H](CC(=O)NCCCOC)C2	2	4	.	0	-1
CN(Cc1ccc(F)cc1)C(=O)c1cccc2c1C(=O)N(Cc1cccnc1)C2	-1	0	.	1	6
N#Cc1c(NC(=O)c2ccccc2Cl)n(Cc2ccccc2)c2nc3ccccc3nc12	10	81*	8	16*	1
CCOC(=O)C1(Cc2ccc(OC)cc2)CCN(C(=O)CN2CCOC2=O)CC1	-1	-4	-4	6	0
O=C1C(NC(=O)N2c3ccccc3C=Cc3ccccc32)CCCCN1Cc1ccc(Cl)cc1 (configuration not stated)	27*	-3	.	-4	1
Cc1cc(NC(=O)C2CC2)ncc1NC(=O)c1ccccn1	22*	6	-1	-2	2
Cc1c(NC(=O)C(C)NCC2CCCO2)c(=O)n(-c2ccccc2)n1C (configuration not stated)	38*	-1	0	0	-3
O=C(CCc1ccccc1)N1CCCC(Nc2ccc(F)cc2)C1 (configuration not stated)	23*	-7	-3	6	9
CN(C)c1ccc(C(=O)c2ccccc2)cc1	-1	0	0	2	-3
COCCCC1CCN(C(=O)C2CCC(=O)N(CCc3ccccc3)C2)CC1 (configuration not stated)	0	3	3	-3	1
CCC(=O)c1ccc(OCC(O)Cn2c(C)nc3ccccc32)cc1 (configuration not stated)	6	-11	-4	-3	7
CC(C)(C)OC(=O)/C=C/[C@@H](CCCCl)Sc1ccc(C(C)(C)C)cc1	-4	-9	.	-3	-1
O=C1C(SCCO)=C(SCCO)C(=O)c2ccccc21	-9	78*	-2	29*	-9
Cc1ccc(S(=O)(=O)N2CCC(C(=O)Nc3nnc(-c4ccc(F)cc4)s3)CC2)cc1	25*	5	0	3	11
CCCCCn1cnc2c(sc3nc4c(cc32)CSC(C)(C)C4)c1=O	1	5	2	1	3
O=C(c1ccccc1)c1nn(-c2ccccc2)c(=O)cc1C(F)(F)F	14	-5	2	12	3
Cc1cc(C)cc(C(=O)Nc2ccc(N3CCCC3)cc2)c1	47*	-2	-1	-3	1
CCOC(=O)c1c(NC(=O)c2ccc(S(=O)(=O)N3CCOCC3)cc2)sc2c1CCN(C)C2	17	-7	-4	0	15*
Cc1ccc(NC(=O)N2CCC(c3nc4ccc(Cl)cc4[nH]3)CC2)cc1F	2	3	.	0	-6
Cc1ccc(Cc2c(-c3ccc(C)cc3)nc3cc(C)ccn23)cc1	23*	-10	-1	0	6
COc1cc(NC(=O)c2cccnc2)ccc1-c1cc2ccccc2oc1=O	0	-4	.	7	0
COc1ccccc1CN(C)C(=O)C1CCCN(c2nc3ccccc3o2)C1 (configuration not stated)	1	-6	.	1	-1
CCN1CCN(c2ccc(S(=O)(=O)N3CCCCC3)cc2NC(=O)CC(C)c2ccccc2)CC1 (configuration not stated)	52*	7	2	-1	1
SMILES	UHRF1 MBD2 ctr	TDP2 inh	Rin1-Abl PPI inh	LEDGF integ inh	MBD2 DNA inh
CN(C)CCCNc1oc(/C=C/c2cccs2)nc1S(=O)(=O)c1ccccc1	-3	5	-4	3	-4
O=C(Nc1ccc(Cl)cc1)OC1CCC12CCC(c1ccccc1)CC2 (configuration not stated)	-2	4	.	3	-4
COc1ccc(-c2nnn3c2Cn2c4ccccc4c(=O)n2[C@@H](C)C3)cc1	-1	-4	.	-2	-2
Cc1ccc(NC(=O)c2sc3nc[nH]c(=O)c3c2C)c(C)c1	23*	8	7	-1	7
CCCCOC(=O)c1ccc(NC(=O)COC(=O)CN2C(=O)NC3(CCCC3)C2=O)cc1	0	-18	2	-3	-4
CCC(=O)NC(c1ccccc1OC)c1ccc2cccnc2c1O (configuration not stated)	.	.	14*	.	.
CC(NC(=O)c1ccc(F)cc1)C1CC2CCC1C2 (configuration not stated)	88*	-1	5	-4	6
COc1ccc2cc3c(nc2c1)OCC3	21*	-1	1	3	-3
